ChEMBL document CHEMBL4819017 (Eur J Med Chem, 2021)

Tests used:
[1] = Inhibition of PI3K/mTOR in human MCF7 cells assessed as reduction of AKT phosphorylation at Ser473 residue measured after 3 hrs by western blot assay; type: cell-based; conditions: MCF7, 3 h
How it was run: (§1)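 MCF7 cells treated for 3 h across a dose range, washed and lysed with phosphatase and protease inhibitors. Lysates run on 10% SDS-PAGE and blotted, antibodies incubated overnight at 4 °C.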

[2] = Inhibition of PI3K/mTOR in human MCF7 cells assessed as reduction of S6 phosphorylation at Ser235/236 residue measured after 3 hrs by western blot assay; type: cell-based; conditions: MCF7, 3 h; how it was run: as §1
[3] = tested on: NCI-H1975; assay: Growth inhibition of human NCI-H1975 cells harboring mutated p110alpha measured after 72 hrs by Cell titre Glo-luminiscence cell viability assay; type: functional
How it was run: (§2)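 Cells harvested just before confluency and seeded at 4,000 cells/well, then left 24 h before dosing. Serial dilutions from 10 mM DMSO stocks, final DMSO ≤0.5%, each concentration in duplicate.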

[4] = Inhibition of PI3K/mTOR in human MCF7 cells assessed as reduction of AKT phosphorylation at Thr308 residue measured after 3 hrs by western blot assay; type: cell-based; conditions: MCF7, 3 h; how it was run: as §1
[5] = tested on: PC-3; assay: Growth inhibition of human PC-3 cells harboring PTEN inactivation measured after 72 hrs by Cell titre Glo-luminiscence cell viability assay; type: functional; how it was run: as §2
[6] = tested on: A549; assay: Growth inhibition of human A549 cells harboring wild type p110alpha and PTEN measured after 72 hrs by Cell titre Glo-luminiscence cell viability assay; type: functional; how it was run: as §2
[7] = Inhibition of PI3K/mTOR in human MCF7 cells assessed as reduction of P70S6K phosphorylation at Thr389 residue measured after 3 hrs by western blot assay; type: cell-based; conditions: MCF7, 3 h; how it was run: as §1
[8] = Inhibition of PI3K/mTOR in human U2OS cells assessed as inhibition of AKT1 phosphorylation at Ser473 residue by C-ELISA; type: cell-based
How it was run: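 U2OS osteosarcoma cells grown in 0.1% FBS and serum-stimulated. Endogenous phospho-AKT1 Ser473 quantified by cell-based ELISA with chemiluminescent substrate. Signal plotted against inhibitor concentration and fitted to a sigmoid dose-response curve.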

[9] = tested on: HT-29; assay: Growth inhibition of human HT-29 cells harboring mutated p110alpha measured after 72 hrs by Cell titre Glo-luminiscence cell viability assay; type: functional; how it was run: as §2
[10] = tested on: DU-145; assay: Growth inhibition of human DU-145 cells harboring wild type p110alpha and PTEN measured after 72 hrs by Cell titre Glo-luminiscence cell viability assay; type: functional; how it was run: as §2
[11] = biological target: Phosphatidylinositol 4,5-bisphosphate 3-kinase catalytic subunit gamma isoform (Homo sapiens, UniProt P48736); assay: Inhibition of human p110gamma using PIP2 as substrate in presence of ATP measured by HTRF assay
How it was run: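 HTRF PI3-kinase assay with PIP2 at 10 µM. Enzyme and ATP levels (ATP at 50× KM): p110α/p85α 100 pM with 200 µM ATP; p110δ/p85α 100 pM with 200 µM ATP; p110β/p85α 500 pM with 250 µM ATP; p110γ 4 nM with 100 µM ATP. Activity normalized to no-compound control, variable-slope sigmoidal fit. Two independent experiments in duplicate.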

[12] = Metabolic stability in rat liver microsomes assessed as parent compound remaining in presence of NADPH regenerating system at 0.5 uM measured after 15 mins by LC-MS/MS analysis; type: ADME, Microsome; conditions: read-out: Stabilty
How it was run: (§3)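 Human, mouse or rat liver microsomes at 0.5 mg/ml protein with compound at 0.5 µM and NADPH-regenerating system, 37 °C with shaking. Control wells contain 0.1 M potassium phosphate instead of the regenerating system. Reaction stopped with acetonitrile/0.1% formic acid, centrifuged, supernatant analyzed by LC-MS/MS. Result is percent parent compound remaining.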

[13] = AUC(infinity) in BALB/c mouse at 10 mg/kg, po measured for 8 hrs; type: ADME, organism-based; set-up: route oral, time 8 hrs, dose 10 mg/kg; conditions: in vivo
How it was run: (§4)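 BALB/c mice dosed I.V. or P.O. at the stated dose; plasma levels followed for 8 h. Parameters from noncompartmental analysis: AUC (h.ng/ml), T1/2 (h), Cl (L/h/Kg), Vd (L/Kg), Cmax (ng/ml), Tmax (h).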

[14] = Clearance in BALB/c mouse at 5 mg/kg, iv measured for 8 hrs; type: ADME, organism-based; conditions: in vivo; how it was run: as §4
[15] = biological target: Cytochrome P450 2D6 (Homo sapiens, UniProt P10635); assay: Inhibition of CYP2D6 (unknown origin) using Luciferin-ME-EG as substrate at 10 uM preincubated with enzyme and substrate for 5 mins followed by addition of NADPH regeneration system and measured after 60 mins by luminescence method; type: ADME
How it was run: (§5)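 P450-Glo luminescence assays with these substrates: Luciferin-ME (CYP1A2), Luciferin-PPXE (CYP3A4), Luciferin-H (CYP2C9), LuciferinH-EG (CYP2C19), Luciferin-ME-EG (CYP2D6). Compounds run in 1/3 serial dilutions from 10 µM in 0.5% DMSO with enzyme and substrate. After 5 min preincubation, NADPH regeneration reagent added; 60 min at 37 °C, then detection reagent for 30 min. Background subtracted.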

[16] = biological target: Voltage-gated inwardly rectifying potassium channel KCNH2 (Homo sapiens, UniProt Q12809); assay: Inhibition of human ERG by fluorescence polarization assay
How it was run: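 Predictor h-ERG membrane preparations (sonicated) incubated with test compound dilutions and fluorescent tracer (working 4X tracer at 4 nM) at room temperature for ≥1 h. Read-out by fluorescence polarization, ex 530/25, em 590/35.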

[17] = biological target: Cytochrome P450 3A4 (Homo sapiens, UniProt P08684); assay: Inhibition of CYP3A4 (unknown origin) using Luciferin-PPXE as substrate at 10 uM preincubated with enzyme and substrate for 5 mins followed by addition of NADPH regeneration system and measured after 60 mins by luminescence method; type: ADME; how it was run: as §5
[18] = Half life in BALB/c mouse at 10 mg/kg, po measured for 8 hrs; type: ADME, organism-based; conditions: in vivo; how it was run: as §4
[19] = Cmax in BALB/c mouse at 10 mg/kg, po measured for 8 hrs; type: ADME, organism-based; set-up: route oral, dose 10 mg/kg, time 8 hrs; conditions: in vivo; how it was run: as §4
[20] = biological target: Serine/threonine-protein kinase mTOR (Homo sapiens, UniProt P42345); assay: Inhibition of recombinant human GST tagged mTOR (1360 to 2549 residues) expressed in baculovirus expression system measured by LanthaScreen assay
How it was run: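 mTOR inhibition measured by LanthaScreen assay; IC50 values average two independent experiments.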

[21] = biological target: T1, Cytochrome P450 1A2 (Homo sapiens, UniProt P05177); assay: Inhibition of CYP1A2 (unknown origin) using Luciferin-ME as substrate at 10 uM preincubated with enzyme and substrate for 5 mins followed by addition of NADPH regeneration system and measured after 60 mins by luminescence method; type: ADME; how it was run: as §5
T1 sequence (P05177 whole entry): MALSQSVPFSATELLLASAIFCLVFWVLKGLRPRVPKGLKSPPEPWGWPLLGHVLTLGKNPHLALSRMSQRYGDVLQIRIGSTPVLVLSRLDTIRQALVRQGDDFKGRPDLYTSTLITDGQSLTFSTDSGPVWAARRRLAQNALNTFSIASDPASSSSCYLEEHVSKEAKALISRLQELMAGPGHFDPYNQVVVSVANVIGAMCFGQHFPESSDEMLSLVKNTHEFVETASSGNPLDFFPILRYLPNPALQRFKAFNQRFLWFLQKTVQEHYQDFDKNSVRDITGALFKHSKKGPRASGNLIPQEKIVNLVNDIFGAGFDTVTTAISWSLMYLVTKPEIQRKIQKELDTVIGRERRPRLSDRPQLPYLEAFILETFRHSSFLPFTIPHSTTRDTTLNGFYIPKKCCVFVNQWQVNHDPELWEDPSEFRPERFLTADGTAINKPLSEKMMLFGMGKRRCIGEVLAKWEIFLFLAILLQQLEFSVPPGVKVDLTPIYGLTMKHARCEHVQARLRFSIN

[22] = Metabolic stability in mouse liver microsomes assessed as parent compound remaining in presence of NADPH regenerating system at 0.5 uM measured after 15 mins by LC-MS/MS analysis; type: ADME, Microsome; conditions: read-out: Stabilty; how it was run: as §3
[23] = species on record: Homo sapiens; assay: Selectivity ratio of IC50 for recombinant human GST tagged mTOR (1360 to 2549 residues) expressed in baculovirus expression system to IC50 for human full length p110alpha (1 to 1068 residues) expressed in baculovirus-infected Sf21 cells
How it was run: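 mTOR activity measured by LanthaScreen assay. PI3K-α activity measured by ADP Hunter Plus (ADP accumulation, fluorescence ex 544/em 580 nm), normalized to no-compound control and fitted to a sigmoid dose-response curve. IC50s are the average of two independent experiments. Ratio is mTOR IC50 over PI3K-α IC50.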

[24] = biological target: Cytochrome P450 2C19 (Homo sapiens, UniProt P33261); assay: Inhibition of CYP2C19 (unknown origin) using LuciferinH-EG as substrate at 10 uM preincubated with enzyme and substrate for 5 mins followed by addition of NADPH regeneration system and measured after 60 mins by luminescence method; type: ADME; how it was run: as §5
[25] = biological target: Phosphatidylinositol 4,5-bisphosphate 3-kinase catalytic subunit alpha isoform (Homo sapiens, UniProt P42336); assay: Inhibition of human full length p110alpha (1 to 1068 residues) expressed in baculovirus-infected Sf21 cells by ADP-Hunter Plus assay
[26] = Oral bioavailability in BALB/c mouse at 10 mg/kg measured for 8 hrs; type: ADME, organism-based; conditions: in vivo; how it was run: as §4
[27] = Volume of distribution in BALB/c mouse at 5 mg/kg, iv measured for 8 hrs; type: ADME, organism-based; conditions: in vivo
How it was run: (§6)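 Dosing in BALB-C mice intravenously or orally, with plasma sampled over 8 h. Parameters (AUC, T1/2, Cl, Vd, Cmax, Tmax) come from a noncompartmental model. Units: AUC h.ng/ml, Vd L/Kg, Cmax ng/ml, Tmax h.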

[28] = biological target: Cytochrome P450 2C9 (Homo sapiens, UniProt P11712); assay: Inhibition of CYP2C9 (unknown origin) using Luciferin-H as substrate at 10 uM preincubated with enzyme and substrate for 5 mins followed by addition of NADPH regeneration system and measured after 60 mins by luminescence method; type: ADME; how it was run: as §5
[29] = Metabolic stability in human liver microsomes assessed as parent compound remaining in presence of NADPH regenerating system at 0.5 uM measured after 15 mins by LC-MS/MS analysis; type: ADME, Microsome; conditions: read-out: Stabilty; how it was run: as §3
[30] = AUC (infinity) in BALB/c mouse at 5 mg/kg, iv measured for 8 hrs; type: ADME, organism-based; set-up: route intravenous, dose 5 mg/kg, time 8 hrs; conditions: in vivo; how it was run: as §4
[31] = Plasma concentration in BALB/c mouse at 10 mg/kg, po measured for 8 hrs; type: ADME, organism-based; how it was run: as §6
[32] = Half life in BALB/c mouse at 5 mg/kg, iv measured for 8 hrs; type: ADME, organism-based; conditions: in vivo; how it was run: as §4
[33] = Tmax in BALB/c mouse at 10 mg/kg, po measured for 8 hrs; type: ADME, organism-based; conditions: in vivo; how it was run: as §6

Sequence of Cytochrome P450 2D6 (P10635 whole entry): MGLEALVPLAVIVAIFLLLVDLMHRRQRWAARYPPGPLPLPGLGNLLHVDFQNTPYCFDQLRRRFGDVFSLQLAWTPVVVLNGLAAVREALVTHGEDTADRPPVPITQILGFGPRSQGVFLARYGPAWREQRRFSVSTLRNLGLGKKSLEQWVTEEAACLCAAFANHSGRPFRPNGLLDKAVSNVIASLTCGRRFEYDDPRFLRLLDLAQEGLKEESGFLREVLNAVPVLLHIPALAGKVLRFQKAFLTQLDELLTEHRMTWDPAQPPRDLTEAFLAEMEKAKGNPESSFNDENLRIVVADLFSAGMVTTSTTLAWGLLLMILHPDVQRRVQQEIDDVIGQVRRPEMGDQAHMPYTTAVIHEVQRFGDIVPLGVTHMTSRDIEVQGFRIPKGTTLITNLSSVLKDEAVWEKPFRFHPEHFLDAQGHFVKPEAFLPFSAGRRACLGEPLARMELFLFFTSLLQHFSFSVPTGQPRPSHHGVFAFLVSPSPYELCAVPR
Sequence of Cytochrome P450 2C19 (P33261 whole entry, the tested form may be a part, canonical isoform): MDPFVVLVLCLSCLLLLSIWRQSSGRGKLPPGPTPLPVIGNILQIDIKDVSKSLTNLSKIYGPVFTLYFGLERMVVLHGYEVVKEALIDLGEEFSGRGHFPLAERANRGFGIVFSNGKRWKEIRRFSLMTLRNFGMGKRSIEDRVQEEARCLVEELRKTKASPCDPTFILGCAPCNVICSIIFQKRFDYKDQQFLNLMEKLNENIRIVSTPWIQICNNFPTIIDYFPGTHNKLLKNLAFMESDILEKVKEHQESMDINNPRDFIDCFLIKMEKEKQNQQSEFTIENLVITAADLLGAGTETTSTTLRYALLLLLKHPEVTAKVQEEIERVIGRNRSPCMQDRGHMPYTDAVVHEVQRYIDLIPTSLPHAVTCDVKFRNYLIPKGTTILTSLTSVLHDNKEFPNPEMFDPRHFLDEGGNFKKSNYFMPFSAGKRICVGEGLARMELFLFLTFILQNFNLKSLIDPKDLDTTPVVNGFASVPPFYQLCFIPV
Sequence of Cytochrome P450 2C9 (P11712 whole entry): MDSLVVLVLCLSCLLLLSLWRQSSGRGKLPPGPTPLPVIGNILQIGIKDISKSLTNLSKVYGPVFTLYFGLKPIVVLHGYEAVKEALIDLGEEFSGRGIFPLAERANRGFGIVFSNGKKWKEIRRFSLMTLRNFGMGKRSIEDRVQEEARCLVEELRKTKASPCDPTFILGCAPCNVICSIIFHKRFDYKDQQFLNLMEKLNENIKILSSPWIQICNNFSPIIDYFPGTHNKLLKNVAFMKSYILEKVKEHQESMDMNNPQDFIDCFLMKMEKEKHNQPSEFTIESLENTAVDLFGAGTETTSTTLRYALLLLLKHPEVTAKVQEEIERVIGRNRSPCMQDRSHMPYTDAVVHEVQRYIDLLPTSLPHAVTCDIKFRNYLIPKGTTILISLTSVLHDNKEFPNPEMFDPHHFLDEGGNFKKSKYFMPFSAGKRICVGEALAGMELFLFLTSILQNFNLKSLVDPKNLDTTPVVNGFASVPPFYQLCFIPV
Sequence of Cytochrome P450 3A4 (P08684 whole entry): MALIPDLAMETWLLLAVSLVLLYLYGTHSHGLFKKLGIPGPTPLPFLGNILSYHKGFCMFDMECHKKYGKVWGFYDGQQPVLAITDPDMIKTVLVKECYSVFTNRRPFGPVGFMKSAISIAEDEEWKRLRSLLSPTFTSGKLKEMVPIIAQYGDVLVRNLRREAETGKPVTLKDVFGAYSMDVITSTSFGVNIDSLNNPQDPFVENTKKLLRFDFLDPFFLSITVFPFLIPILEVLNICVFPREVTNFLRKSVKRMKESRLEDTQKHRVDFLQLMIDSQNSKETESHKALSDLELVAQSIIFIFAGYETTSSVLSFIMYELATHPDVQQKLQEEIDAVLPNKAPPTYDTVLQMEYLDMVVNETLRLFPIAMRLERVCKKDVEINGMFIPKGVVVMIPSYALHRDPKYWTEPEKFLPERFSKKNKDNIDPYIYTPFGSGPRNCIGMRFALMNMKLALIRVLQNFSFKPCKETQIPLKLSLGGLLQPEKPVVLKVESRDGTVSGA
Sequence of Voltage-gated inwardly rectifying potassium channel KCNH2 (Q12809 whole entry): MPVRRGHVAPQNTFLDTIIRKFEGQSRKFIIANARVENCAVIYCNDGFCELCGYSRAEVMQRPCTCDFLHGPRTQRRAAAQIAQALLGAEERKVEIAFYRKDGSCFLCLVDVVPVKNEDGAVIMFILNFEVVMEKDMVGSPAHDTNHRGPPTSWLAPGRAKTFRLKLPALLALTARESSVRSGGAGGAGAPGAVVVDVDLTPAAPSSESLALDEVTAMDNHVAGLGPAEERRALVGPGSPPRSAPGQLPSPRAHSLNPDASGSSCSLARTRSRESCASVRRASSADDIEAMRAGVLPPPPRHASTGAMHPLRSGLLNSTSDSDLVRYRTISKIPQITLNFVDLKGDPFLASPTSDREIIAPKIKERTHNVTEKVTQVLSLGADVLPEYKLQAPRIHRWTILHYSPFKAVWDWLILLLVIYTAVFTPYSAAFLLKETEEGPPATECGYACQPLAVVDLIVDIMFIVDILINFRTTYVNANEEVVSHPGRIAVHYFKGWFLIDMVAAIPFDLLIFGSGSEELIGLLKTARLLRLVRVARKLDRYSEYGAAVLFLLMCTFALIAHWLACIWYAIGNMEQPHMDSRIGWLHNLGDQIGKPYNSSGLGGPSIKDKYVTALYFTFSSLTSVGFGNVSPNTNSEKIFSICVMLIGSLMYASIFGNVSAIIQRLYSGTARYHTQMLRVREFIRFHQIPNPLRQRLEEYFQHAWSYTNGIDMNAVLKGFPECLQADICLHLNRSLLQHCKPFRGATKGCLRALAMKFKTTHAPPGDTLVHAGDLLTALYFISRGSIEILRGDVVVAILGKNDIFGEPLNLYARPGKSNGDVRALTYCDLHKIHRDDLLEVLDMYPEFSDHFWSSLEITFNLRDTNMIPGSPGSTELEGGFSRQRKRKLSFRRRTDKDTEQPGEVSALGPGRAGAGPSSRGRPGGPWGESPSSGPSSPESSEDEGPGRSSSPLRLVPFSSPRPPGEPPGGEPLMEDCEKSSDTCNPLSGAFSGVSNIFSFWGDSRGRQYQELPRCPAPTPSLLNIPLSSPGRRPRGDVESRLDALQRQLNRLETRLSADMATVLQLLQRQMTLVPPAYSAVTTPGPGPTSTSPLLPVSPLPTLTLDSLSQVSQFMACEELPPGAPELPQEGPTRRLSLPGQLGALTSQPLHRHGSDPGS
Sequence of Phosphatidylinositol 4,5-bisphosphate 3-kinase catalytic subunit gamma isoform (P48736 whole entry, canonical isoform): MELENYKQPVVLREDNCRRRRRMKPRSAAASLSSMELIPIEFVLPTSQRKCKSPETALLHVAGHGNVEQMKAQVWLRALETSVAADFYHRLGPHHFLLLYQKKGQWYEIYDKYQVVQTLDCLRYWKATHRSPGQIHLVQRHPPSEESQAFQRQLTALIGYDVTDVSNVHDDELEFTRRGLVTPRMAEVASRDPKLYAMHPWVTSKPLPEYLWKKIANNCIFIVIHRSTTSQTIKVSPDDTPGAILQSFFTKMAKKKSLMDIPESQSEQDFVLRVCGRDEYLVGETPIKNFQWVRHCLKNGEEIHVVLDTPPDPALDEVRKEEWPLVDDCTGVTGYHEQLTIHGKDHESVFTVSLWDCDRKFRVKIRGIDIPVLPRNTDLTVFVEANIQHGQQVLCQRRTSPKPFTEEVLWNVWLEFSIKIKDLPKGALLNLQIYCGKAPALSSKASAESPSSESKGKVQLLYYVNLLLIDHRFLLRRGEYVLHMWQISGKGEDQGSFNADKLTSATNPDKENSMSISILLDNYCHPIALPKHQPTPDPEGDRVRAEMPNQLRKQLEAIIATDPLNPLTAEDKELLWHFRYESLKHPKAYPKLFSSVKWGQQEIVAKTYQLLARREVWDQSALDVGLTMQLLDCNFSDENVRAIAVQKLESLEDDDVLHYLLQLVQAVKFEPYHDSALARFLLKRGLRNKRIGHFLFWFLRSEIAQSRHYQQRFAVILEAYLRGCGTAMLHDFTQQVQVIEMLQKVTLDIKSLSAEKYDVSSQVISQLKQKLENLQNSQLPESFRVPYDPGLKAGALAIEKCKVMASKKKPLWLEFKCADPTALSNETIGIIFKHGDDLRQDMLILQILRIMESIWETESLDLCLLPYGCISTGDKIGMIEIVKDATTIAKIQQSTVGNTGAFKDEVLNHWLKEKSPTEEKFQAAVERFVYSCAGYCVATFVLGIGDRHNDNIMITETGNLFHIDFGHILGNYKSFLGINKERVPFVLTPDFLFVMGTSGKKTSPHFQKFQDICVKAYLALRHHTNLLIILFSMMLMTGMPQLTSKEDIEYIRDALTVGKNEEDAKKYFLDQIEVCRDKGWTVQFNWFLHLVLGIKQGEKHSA

COc1ncc(-c2ccc3nccc(-c4ccnnc4)c3c2)cc1NS(=O)(=O)c1ccc(F)cc1F [OMIPALISIB]
EC50 [1]: 0.65 nM
EC50 [2]: 0.87 nM
GI50 [3]: 14.4 nM
EC50 [4]: 0.21 nM
GI50 [5]: 197 nM
GI50 [6]: 26.6 nM
EC50 [7]: 0.68 nM
EC50 [8]: 0.6 nM
GI50 [9]: 19.9 nM
GI50 [10]: 16.3 nM
Ki [11]: 0.51 nM

COc1ncc2cc1NS(=O)(=O)c1cccc(c1)C(=O)NCc1cncc(c1)-c1ncnc3ccc-2cc13
remaining at 0.25 h, 0.5 µM [12]: 86%
AUC(0-inf) [13]: 8760 ng·h/mL
clearance [14]: 9 mL/min/kg
IC50 [15]: > 30000 nM
IC50 [16]: > 30000 nM
IC50 [17]: > 30000 nM
half-life [18]: 5.68 h
Cmax [19]: 1270 ng/mL
IC50 [20]: 4.9 nM
IC50 [21]: > 30000 nM
remaining at 0.25 h, 0.5 µM [22]: 76%
Ratio IC50 [23]: 3.8
IC50 [24]: > 30000 nM
IC50 [25]: 1.3 nM
bioavailability [26]: 47.6%
Vd [27]: 0.59 L/kg
EC50 [8]: 20.6 nM
IC50 [28]: > 30000 nM
remaining at 0.25 h, 0.5 µM [29]: 80%
AUC(0-inf) [30]: 9200 ng·h/mL
concentration at 8 h [31]: 424 ng/mL
half-life [32]: 2.91 h
Tmax [33]: 9.6 min
